From ChEMBL document CHEMBL1149300, “Novel retinoic acid metabolism blocking agents endowed with multiple biological activities are efficient growth inhibitors of human breast and prostate cancer cells in vitro and a human breast tumor xenograft in nude mice” (J Med Chem, 2004)
The source made the active and inactive calls. No cut-off for these calls is given here.

Legend:
[1] = Inhibition of ATRA hydroxylase in Syrian golden hamster liver microsome assessed ATRA metabolism using [11.12-3H]-ATRA; type: microsomes, Mesocricetus auratus
Summary of the method: (§1)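 Microsomes from male Syrian golden hamster liver, or from T47D cells pretreated with 1 µM ATRA. Incubation in 0.1 M phosphate buffer pH 7.4 with NADPH, MgCl2 and BSA, inhibitor in DMSO; 3 min preincubation at 37 °C, then [11,12-3H]-ATRA for 30 min at 37 °C under oxygen. Ethyl acetate extraction, reverse-phase HPLC with radiometric detection; percent polar metabolites; IC50 from dose-response curves.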

[2] = biological target: T1, Cytochrome P450 26A1 (Homo sapiens, UniProt O43174); assay: Inhibition of ATRA-induced CYP26 in human MCF7 cells assessed as ATRA metabolism using [11.12-3H]-ATRA up to 10 uM; type: functional, cell-based
T1 sequence (O43174 whole entry): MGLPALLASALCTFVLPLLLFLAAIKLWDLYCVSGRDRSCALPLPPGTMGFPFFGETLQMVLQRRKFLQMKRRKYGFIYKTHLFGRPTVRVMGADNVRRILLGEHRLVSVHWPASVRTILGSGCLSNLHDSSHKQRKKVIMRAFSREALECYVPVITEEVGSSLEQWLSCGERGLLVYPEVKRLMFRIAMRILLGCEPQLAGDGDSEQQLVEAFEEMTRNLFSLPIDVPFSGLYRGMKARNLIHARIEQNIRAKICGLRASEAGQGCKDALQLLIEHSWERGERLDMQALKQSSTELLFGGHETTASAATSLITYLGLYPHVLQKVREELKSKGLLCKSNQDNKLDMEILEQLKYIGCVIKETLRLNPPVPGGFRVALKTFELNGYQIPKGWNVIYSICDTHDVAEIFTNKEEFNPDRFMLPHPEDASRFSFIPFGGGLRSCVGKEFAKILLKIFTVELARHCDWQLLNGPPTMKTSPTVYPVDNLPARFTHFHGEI
Summary of the method: (§2)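 Cells seeded at 1 × 10^6 per well and pretreated with 1 µM ATRA for 12-15 h to induce CYP26. After washing, they were incubated 5 h with inhibitor (0.0001-10 µM) plus 0.001 µM [11,12-3H]-ATRA; stocks were in 95% ethanol. […] IC50 was taken from dose-response curves.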

[3] = biological target: T1, Cytochrome P450 26A1; assay: Inhibition of ATRA-induced CYP26 in human T47D cells assessed as ATRA metabolism using [11.12-3H]-ATRA up to 10 uM; type: functional, cell-based; summary of the method: as §2
[4] = biological target: T1, Cytochrome P450 26A1; assay: Inhibition of ATRA-induced CYP26 in human MCF7 cells assessed ATRA as metabolism using [11.12-3H]-ATRA; type: functional, cell-based
Summary of the method: (§3)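 MCF-7 or T47D cells (1 × 10^6 per well) induced with 1 µM ATRA for 12-15 h, washed, then given inhibitor (0.0001-10 µM, ethanol stock) plus 0.001 µM [11,12-3H]-ATRA for 5 h. Media and cells extracted with ethyl acetate; metabolites measured by reverse-phase HPLC with radiometric detection; IC50 from dose-response curves.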

[5] = biological target: T1, Cytochrome P450 26A1; assay: Inhibition of ATRA-induced CYP26 in human T47D cells assessed as ATRA metabolism using [11.12-3H]-ATRA; type: functional, cell-based; summary of the method: as §3
[6] = biological target: T1, Cytochrome P450 26A1; assay: Inhibition of ATRA-induced CYP26 in human T47D cell microsome assessed as ATRA metabolism using [11.12-3H]-ATRA; type: functional, microsomes; summary of the method: as §1
[7] = test system: MDA-MB-231; assay: Growth inhibition of human MDA-MB-231 cells after 6 days by MTT assay; type: functional, cell-based; conditions: MDA-MB-231, 144 h
[8] = test system: MCF7; assay: Growth inhibition of human MCF7 cells after 6 days by MTT assay; type: functional, cell-based; conditions: MCF7, 144 h
Summary of the method: (§4)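 MCF-7 (IMEM, 5% FBS) or T47D (RPMI 1640, 10% FBS) cells, 1 × 10^4 per well, adhered ~18 h, then exposed to 0.0001-10 µM drug (ethanol) for 6 days with media and drug renewed on day 4. MTT for 2 h, formazan dissolved in DMSO, A540. Triplicate wells, 2-3 experiments; IC50 by nonlinear regression.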

[9] = test system: T47D; assay: Growth inhibition of human T47D cells after 6 days by MTT assay; type: functional, cell-based; conditions: 144 h; summary of the method: as §4
[10] = test system: LNCaP; assay: Growth inhibition of human LNCaP cells after 6 days by MTT assay; type: functional, cell-based; conditions: 144 h
Summary of the method: (§5)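 LNCaP cells (1 × 10^4) on poly-L-lysine-coated wells, attached 36 h; PC-3 cells (1 × 10^4), uncoated, attached 24 h; both in RPMI 1640. Treated with a concentration range of drug for 6 days, medium changed every 3 days. MTT read-out at 540 nm; IC50 by nonlinear regression from at least two experiments.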

[11] = test system: PC-3; assay: Growth inhibition of human PC3 cells after 6 days by MTT assay; type: functional, cell-based; conditions: PC-3, 144 h; summary of the method: as §5
[12] = biological target: T2, Retinoic acid receptor alpha (Homo sapiens, UniProt P10276); assay: Displacement of [11,12-3H]ARTA from RARalpha
T2 sequence (P10276 whole entry): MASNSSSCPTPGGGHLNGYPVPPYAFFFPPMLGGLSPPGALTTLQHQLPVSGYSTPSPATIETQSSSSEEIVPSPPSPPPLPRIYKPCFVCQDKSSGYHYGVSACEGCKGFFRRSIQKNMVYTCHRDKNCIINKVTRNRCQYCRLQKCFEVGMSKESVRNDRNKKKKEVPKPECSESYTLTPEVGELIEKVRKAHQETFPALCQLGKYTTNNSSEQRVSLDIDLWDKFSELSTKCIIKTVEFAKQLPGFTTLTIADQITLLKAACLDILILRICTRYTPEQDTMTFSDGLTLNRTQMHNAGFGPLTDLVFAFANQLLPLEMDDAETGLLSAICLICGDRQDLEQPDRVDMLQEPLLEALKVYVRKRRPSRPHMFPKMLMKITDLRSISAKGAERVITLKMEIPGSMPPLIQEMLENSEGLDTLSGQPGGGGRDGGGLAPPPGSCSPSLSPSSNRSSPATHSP
Summary of the method: (§6)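 Recombinant S-Tag RARα, RARβ or RARγ fusion protein extracts (10-30 µg/mL total protein) in HEPES pH 7.9 binding buffer. Incubated with 1 nM [3H]all-trans-RA and 0-500 nM test compound for 3 h at 27 °C.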

[13] = biological target: T3, Retinoic acid receptor beta (Homo sapiens, UniProt P10826); assay: Displacement of [11,12-3H]ARTA from RARbeta; summary of the method: as §6
T3 sequence (P10826 whole entry): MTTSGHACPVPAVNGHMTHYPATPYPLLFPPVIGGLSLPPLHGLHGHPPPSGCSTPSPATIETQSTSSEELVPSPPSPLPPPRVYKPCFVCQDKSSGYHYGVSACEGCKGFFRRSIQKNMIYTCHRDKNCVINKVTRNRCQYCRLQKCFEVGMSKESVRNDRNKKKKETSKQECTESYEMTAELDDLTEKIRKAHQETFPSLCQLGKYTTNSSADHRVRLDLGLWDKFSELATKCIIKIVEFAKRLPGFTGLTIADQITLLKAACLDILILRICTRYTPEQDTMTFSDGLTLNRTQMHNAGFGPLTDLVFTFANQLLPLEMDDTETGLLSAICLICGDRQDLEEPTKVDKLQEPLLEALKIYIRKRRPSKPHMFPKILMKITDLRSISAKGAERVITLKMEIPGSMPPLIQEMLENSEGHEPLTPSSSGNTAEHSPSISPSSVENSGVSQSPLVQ

[14] = Displacement of [11,12-3H]ARTA from RARgamma; set-up: species or system Homo sapiens
Summary of the method: as §6, with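 “°C. Nonspecific binding measured with a 200-fold excess of unlabeled RA; IC50 from dose-response curves, at least two experiments.” for “°C.”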

[15] = test system: LNCaP; assay: Induction of cell differentiation in human LNCaP cells after 6 days; type: functional, cell-based
Summary of the method: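 LNCaP cells given 1 µM compound, alone or with 1 µM ATRA, for 6 days. Lysates (50 µg) run on 10% SDS-PAGE and Western blotted with anti-cytokeratin 8/18, β-actin as control. ECL detection; band intensity by densitometry taken as the differentiation marker.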

[16] = test system: MDA-MB-231; assay: Growth inhibition of human MDA-MB-231 cells up to 10 uM after 6 days by MTT assay; type: functional, cell-based
[17] = test system: MCF7; assay: Induction of apoptosis in human MCF7 cells at 1 uM for 6 days by TUNEL assay; type: functional, cell-based
Summary of the method: (§7)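 MCF-7 or T47D cells exposed to 1 µM compound for 6 days, then trypsinized, fixed in 1% paraformaldehyde and stored in 70% ethanol at -20 °C overnight. TdT/BrdUTP labeling (APO-BRDU TUNEL), fluorescein anti-BrdU plus PI/RNase stain; apoptotic cells counted by flow cytometry.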

[18] = test system: T47D; assay: Induction of apoptosis in human T47D cells at 1 uM for 6 days by TUNEL assay; type: functional, cell-based; summary of the method: as §7

Compound | IC50 [1] [nM] | Ki [1] [nM] | IC50 [4] [nM] | IC50 [5] [nM] | IC50 [7] [nM] | IC50 [8] [nM] | IC50 [10] [nM] | IC50 [11] [nM] | other results
CC(=O)N1CCN(c2ccc(OCC3COC(Cn4ccnc4)(c4ccc(Cl)cc4Cl)O3)cc2)CC1 (stereo not drawn) [KETOCONAZOLE] | 34000 |  |  |  |  |  |  |  | 
COC(=O)/C=C(C)/C=C/C=C(C)/C=C/C1=C(C)C(=N/O)/CCC1(C)C | 23 |  |  |  |  |  |  |  | 
Clc1cccc(C(c2ccc3[nH]cnc3c2)n2ccnc2)c1 (stereo not drawn) [LIAROZOLE] | 6000 |  |  |  |  |  |  |  | Activity [2]: Not Active; Activity [3]: Not Active
CC1=C(/C=C/C(C)=C/C=C/C(C)=C/C(=O)Nc2ccc(O)cc2)C(C)(C)CCC1n1ccnc1 (racemic) | 43.7 | 0.35 | 56 | 24 | 6300 | 610 | 9000 | 1500 | IC50 [9]: 570 nM
CC1=C(/C=C/C(C)=C/C=C/C(C)=C/C(=O)O)C(C)(C)CCC1n1cncn1 (racemic) | 5.84 |  |  |  |  |  |  |  | IC50 [12]: > 1000 nM; IC50 [13]: 1000 nM; IC50 [14]: 700 nM
CC1=C(/C=C/C(C)=C/C=C/C(C)=C/C(=O)Nc2ccc(O)cc2)C(C)(C)CCC1 [FENRETINIDE] | 31800 |  |  |  | 7700 | 150 | 7500 | 3600 | 

More lines, main results first:

IC50 [1] [nM] | Ki [1] [nM] | IC50 [4] [nM] | IC50 [5] [nM] | IC50 [7] [nM] | IC50 [8] [nM] | IC50 [10] [nM] | IC50 [11] [nM] | Compound | other results
0.009 | 46 | 200 | 215 | 7500 |  |  |  | COC(=O)/C=C(C)/C=C/C=C(C)/C=C/C1=C(C)C(n2ccnc2)CCC1(C)C (racemic) | IC50 [6]: 40 nM
2 |  |  |  |  |  |  |  | COC(=O)/C=C(C)/C=C/C=C(C)/C=C/C1=C(C)C(n2cncn2)CCC1(C)C (racemic) | 
0.05 | 62 | 24.7 | 10 |  | 130 | 10000 | 5800 | CC1=C(/C=C/C(C)=C/C=C/C(C)=C/C(=O)n2ccnc2)C(C)(C)CCC1n1ccnc1 (racemic) | Activity [15]: Active; IC50 [6]: 5.2 nM; IC50 [9]: 9 nM; Activity [16]: inactive; Activity [17]: Active; Activity [18]: Active
61.2 |  |  |  | 7000 |  |  |  | CC1=C(/C=C/C(C)=C/C=C/C(C)=C/C(=O)n2ccnc2)C(C)(C)CCC1 | IC50 [12]: > 1000 nM; IC50 [13]: 500 nM; IC50 [14]: 500 nM
